Assay [1] in a line: (§1) Cytotoxicity on COS A6 cells in the absence of 10% fetal calf serum(FCS). Format: functional. Particulars: read-out: LD50 (the source's name). The procedure, abridged:
(§2)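 COS A6 cells, which are cloned progeny that constitutively release viral capsids, were cultured without fetal calf serum and exposed to compound. Viability was read by MTT stain assay, and the LD50 was derived from it.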

Assay [2] concerns the target T1, Human immunodeficiency virus type 1 protease (Human immunodeficiency virus 1, UniProt Q72874). Kind of assay: Inhibition of HIV-1 protease in 10% fetal calf serum(FCS). The procedure, abridged: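 COS A6 cells, which constitutively release viral capsids, were exposed to inhibitor in Dulbecco's PBS for 15 min. An equal volume of medium with 10% FCS plus inhibitor was then added and incubation continued for 3.75 h. Capsids were isolated from the supernatant, and polyprotein processing was scored as p24 by ELISA.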

The target of assay [3] is Human immunodeficiency virus type 2 pol protein (Human immunodeficiency virus 2, UniProt P88142). In words: Inhibition of HIV-2 protease in 5%DMSO. The procedure, abridged: (§3)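 Purified recombinant HIV PR activity was followed by cleavage of a decapeptide substrate. Incubation was 30–45 min at 37 °C, and hydrolysis products were quantified by HPLC.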
Human immunodeficiency virus type 2 pol protein, sequence (P88142 whole entry): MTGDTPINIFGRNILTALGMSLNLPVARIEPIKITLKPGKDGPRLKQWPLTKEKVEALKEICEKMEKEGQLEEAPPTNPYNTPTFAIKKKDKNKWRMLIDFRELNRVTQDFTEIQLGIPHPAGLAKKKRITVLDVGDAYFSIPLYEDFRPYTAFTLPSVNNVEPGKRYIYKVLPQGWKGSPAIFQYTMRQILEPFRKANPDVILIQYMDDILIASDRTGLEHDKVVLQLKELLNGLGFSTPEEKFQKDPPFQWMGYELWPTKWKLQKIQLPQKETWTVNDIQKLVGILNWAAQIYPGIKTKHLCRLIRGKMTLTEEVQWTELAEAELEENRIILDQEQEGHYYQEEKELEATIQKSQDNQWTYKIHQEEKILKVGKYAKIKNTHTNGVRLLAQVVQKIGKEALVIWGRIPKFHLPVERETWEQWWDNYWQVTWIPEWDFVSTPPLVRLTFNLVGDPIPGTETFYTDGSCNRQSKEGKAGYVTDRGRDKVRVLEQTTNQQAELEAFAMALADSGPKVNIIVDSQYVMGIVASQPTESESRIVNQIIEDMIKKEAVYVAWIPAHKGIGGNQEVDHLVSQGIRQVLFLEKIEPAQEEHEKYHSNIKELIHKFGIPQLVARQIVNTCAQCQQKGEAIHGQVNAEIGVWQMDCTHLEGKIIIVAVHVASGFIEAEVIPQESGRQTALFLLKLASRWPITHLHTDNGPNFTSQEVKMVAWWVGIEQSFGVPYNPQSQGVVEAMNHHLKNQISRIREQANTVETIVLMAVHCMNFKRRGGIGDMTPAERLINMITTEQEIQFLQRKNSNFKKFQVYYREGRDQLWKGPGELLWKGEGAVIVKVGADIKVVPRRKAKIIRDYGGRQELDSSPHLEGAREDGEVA
In assay [4] the target is T1, Human immunodeficiency virus type 1 protease. In words: Inhibition of HIV-1 protease in 5%DMSO. The procedure, abridged: as §3
In assay [5] the target is HIV-2 protease (Human immunodeficiency virus 2). Kind of assay: Inhibitory concentration against HIV-2 protease in the absence of DMSO.
The target of assay [6] is T1, Human immunodeficiency virus type 1 protease. In words: Inhibitory concentration against HIV-1 protease in the absence of DMSO. The procedure, abridged:
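The water-soluble dipotassium salt was tested against aspartyl proteases with no DMSO present, and IC50 values were determined.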

The subject of another assay is COS A6. The description is as §1. It counts as functional. The procedure, abridged: as §2

As for `CC1=C(C(COC(=O)c2ccccc2)OC(=O)c2ccccc2)c2cc3nc(cc4[nH]c(cc5[nH]c(cc1n2)c(C)c5CCC(=O)O)c(CCC(=O)O)c4C)C(C(COC(=O)c1ccccc1)OC(=O)c1ccccc1)=C3C` (stereo unspecified), the CC50 in assay [1] (COS A6) is 250 µM. For the same molecule, the IC50 in assay [2] was above 100 µM; in assay [3], 30 µM; in assay [4], 14 µM.

For the molecule `CC1=C(C(COC(=O)c2ccc3ccccc3c2)OC(=O)c2ccc3ccccc3c2)c2cc3nc(cc4[nH]c(cc5[nH]c(cc1n2)c(C)c5CCC(=O)O)c(CCC(=O)O)c4C)C(C(COC(=O)c1ccc2ccccc2c1)OC(=O)c1ccc2ccccc2c1)=C3C` (stereo unspecified), the CC50 in assay [1] (COS A6) is 250 µM. In addition, the IC50 in assay [2] is above 150 µM; in assay [3] it was 23 µM; in assay [4], 14 µM.

Consider “3-[18-(2-Carboxy-ethyl)-8,13-bis-(1,2-diacetoxy-ethyl)-3,7,12,17-tetramethyl-22,24-dihydro-porphin-2-yl]-propionic acid;Cu complex [listing 1 of 2 here]”, for which the midpoint of inhibition in assay [5], the IC50, lay at 0.47 µM.

Take `CC1=C(CCC(=O)O)c2cc3[nH]c(cc4[nH]c(cc5nc(cc1n2)C(C)=C5C(COC(=O)C1=CCC1)OC(=O)C1=CCC1)c(C)c4C(COC(=O)C1=CCC1)OC(=O)C1=CCC1)c(C)c3CCC(=O)O` (stereo unspecified): the CC50 in assay [1] (COS A6) came out at 25 µM. Also, the half-maximal inhibitory concentration (IC50) in assay [2] was determined as 10 µM; in assay [3], 1.55 µM; in assay [6] it was 0.9 µM; in assay [4] it was 0.7 µM.

For the molecule “3-[18-(2-Carboxy-ethyl)-8,13-bis-(1,2-diacetoxy-ethyl)-3,7,12,17-tetramethyl-22,24-dihydro-porphin-2-yl]-propionic acid;Co complex [listing 1 of 2 here]”, the IC50 in assay [2] stood at 25 µM.

“3-[18-(2-Carboxy-ethyl)-8,13-bis-(1,2-diacetoxy-ethyl)-3,7,12,17-tetramethyl-22,24-dihydro-porphin-2-yl]-propionic acid;Mn complex”: in the assay on COS A6, the LD50 was found to be 70 µM.

The molecule “3-[18-(2-Carboxy-ethyl)-8,13-bis-(1,2-diacetoxy-ethyl)-3,7,12,17-tetramethyl-22,24-dihydro-porphin-2-yl]-propionic acid;Co complex [listing 2 of 2 here]” registered an LD50 in the assay with COS A6 of 150 µM.

`CC1=C(C(COC(=O)C23C[C@H]4C[C@@H](C2)C[C@@H](C3)C4)OC(=O)C23C[C@H]4C[C@@H](C2)C[C@@H](C3)C4)c2cc3nc(cc4[nH]c(cc5[nH]c(cc1n2)c(C)c5CCC(=O)O)c(CCC(=O)O)c4C)C(C(COC(=O)C12C[C@H]4C[C@@H](C1)C[C@@H](C2)C4)OC(=O)C12C[C@H]4C[C@@H](C1)C[C@@H](C2)C4)=C3C` (stereo partly specified): the CC50 in assay [1] (COS A6) came to 250 µM. Moreover, the IC50 came out at 13 µM in assay [3] and 5 µM in assay [4].

Turning to `CC1=C(C(O)CO)c2cc3nc(cc4[nH]c(cc5[nH]c(cc1n2)c(C)c5CCC(=O)O)c(CCC(=O)O)c4C)C(C(O)CO)=C3C` (stereo unspecified), the CC50 in assay [1] (COS A6) was 250 µM. The IC50 is above 200 µM in assay [2], 480 µM in assay [3] and 280 µM in assay [4].

Take `CC[C@H](C)[C@H](NC(=O)[C@H](C(C)C)[C@@H](O)[C@H](O)[C@H](CC1CCCCC1)NC(=O)[C@H](Cc1c[nH]cn1)NC(=O)COc1cccc2ccccc12)C(=O)NCc1ccccn1`: the CC50 in assay [1] (COS A6) stood at 45 µM. The IC50 is 0.75 µM in assay [2], 0.03 µM in assay [3] and below 0.001 µM in assay [4].

With `C=CC1=C(C)c2cc3[nH]c(cc4nc(cc5[nH]c(cc1n2)c(C)c5CCC(=O)O)C(CCC(=O)O)=C4C)c(C)c3C=C` [PROTOPORPHYRIN], the CC50 in assay [1] (COS A6) is below 50 µM. The half-inhibitory concentration (IC50) in assay [2] is above 200 µM; in assay [3] it was 500 µM; in assay [4], 300 µM.

With `CC1=C(C(COC(=O)c2ccc(N(C)C)cc2)OC(=O)c2ccc(N(C)C)cc2)c2cc3nc(cc4[nH]c(cc5[nH]c(cc1n2)c(C)c5CCC(=O)O)c(CCC(=O)O)c4C)C(C(COC(=O)c1ccc(N(C)C)cc1)OC(=O)c1ccc(N(C)C)cc1)=C3C` (stereo unspecified), in assay [1] (COS A6), the CC50 was above 250 µM. The IC50 worked out at 75 µM in assay [2], 18 µM in assay [3] and 7 µM in assay [4].

On to “3-[18-(2-Carboxy-ethyl)-8,13-bis-(1,2-diacetoxy-ethyl)-3,7,12,17-tetramethyl-22,24-dihydro-porphin-2-yl]-propionic acid;Cu complex [listing 2 of 2 here]”, for which the LD50 in the assay with COS A6 was 80 µM.

On to `CC1=C(CCC(=O)O)c2cc3[nH]c(cc4[nH]c(cc5nc(cc1n2)C(C)=C5C(COC(=O)C1=CC1)OC(=O)C1=CC1)c(C)c4C(COC(=O)C1=CC1)OC(=O)C1=CC1)c(C)c3CCC(=O)O` (stereo in doubt), for which, in assay [1], the CC50 was found to be 250 µM. For the same molecule, the IC50 in assay [2] is above 150 µM; in assay [3], 11 µM; in assay [4], 12 µM.

Usually IC50 stands for the midpoint of a concentration-inhibition curve. Low readings indicate greater potency in that assay, high ones weaker potency in that assay.

(Values after ChEMBL document CHEMBL1126254, “Specific inhibition of HIV-1 protease by boronated porphyrins” (J Med Chem, 1992).)
